{"data": "Results gathered from unrelated publications", "target": "Glycogen synthase kinase-3 beta (GSK3B, Homo sapiens, UniProt P49841)", "method": "competition with immobilised ligand", "note": "Each line is one published result; the experiments were not run side by side."}
{"Structure (SMILES)": "C[C@H](c1ccnc(Nc2nc3ccc(-c4cc(N(C)C)ncn4)cc3[nH]2)c1)N1CCN(C(=O)CC(F)(F)F)CC1", "assay": "cell-free assay", "setting": "0.1 µM", "remaining binding [%]": 100}
{"Structure (SMILES)": "CC(C)(C)c1ccc(-c2nc(CBr)nn2-c2cccc(O)c2)cc1", "assay": "cell-free assay", "setting": "10 µM", "remaining binding [%]": 81}
{"Structure (SMILES)": "Cn1nc(C(=O)NCc2ccc(C(=O)O)cc2)cc1-c1ccc2[nH]ccc2c1", "assay": "cell-free assay", "setting": "0.1 µM", "remaining binding [%]": 78}
{"Structure (SMILES)": "O=C(Nc1c[nH]nc1C(=O)NC1CCNCC1)c1cc(F)cc(F)c1", "assay": "binding", "setting": "1 µM", "remaining binding [%]": 0.5}
{"Structure (SMILES)": "O=C(c1ccc(Nc2ncc(Cl)c(-c3ccc(Cl)s3)n2)cc1)N1CCC(N2CCCC2)CC1", "assay": "binding", "setting": "1 µM", "remaining binding [%]": 60}
{"Structure (SMILES)": "C[C@H]1CCN(c2nccc(-c3cnn4ncccc34)n2)C1", "assay": "binding", "setting": "1 µM", "remaining binding [%]": 98}
{"Structure (SMILES)": "CCN1CCN(Cc2ccc(C(=O)Nc3ccc(C)c(Oc4ccc5c(c4)CC(=O)N5)c3)cc2C(F)(F)F)CC1", "assay": "binding", "setting": "1 µM", "remaining binding [%]": 100}
{"Structure (SMILES)": "C=CC(=O)N1CCC(C(=O)NCC(=O)N2CCN(c3nc(-c4cnc(N)nc4C(F)F)nc(N4CCOCC4)n3)CC2)CC1", "assay": "binding", "setting": "1 µM", "remaining binding [%]": 74}
{"Structure (SMILES)": "N#Cc1ccccc1CSc1nnc2c(n1)[nH]c1ccccc12", "assay": "binding", "setting": "10 µM", "remaining binding [%]": 100}
{"Structure (SMILES)": "COc1cnc(Nc2cccc(S(N)(=O)=O)c2)nc1N1CCN(c2ccccc2)CC1", "assay": "binding", "setting": "1 µM", "remaining binding [%]": 97}
{"Structure (SMILES)": "O=C(Nc1ccc(Oc2ccc(F)cc2)cc1)N1CCc2ncccc2[C@H]1c1ccc(F)cc1", "assay": "cell-free assay", "setting": "1 µM", "remaining binding [%]": 100}
{"Structure (SMILES)": "C[C@@H]1CN(c2ccc3ncc(-c4ccc5[nH]nc(C6CC6)c5c4)n3n2)C[C@H](C)O1", "assay": "binding", "setting": "50 nM", "remaining binding [%]": 76}
{"Structure (SMILES)": "O=C(c1ccc(Nc2ncc(Cl)c(-c3cc4ccccc4s3)n2)cc1)N1CCC(N2CCCC2)CC1", "assay": "binding", "setting": "1 µM", "remaining binding [%]": 37}
{"Structure (SMILES)": "CC(C)CC(=O)N1CCc2nc(-c3ccc(Br)cc3)nc(N(C)Cc3ccccc3)c2C1", "assay": "cell-free assay", "setting": "0.1 µM", "remaining binding [%]": 100}
{"Structure (SMILES)": "CN(CCCC(F)(F)F)c1nccc(-c2cnn3ncccc23)n1", "assay": "binding", "setting": "1 µM", "remaining binding [%]": 87}
{"Structure (SMILES)": "CN(C)C(=O)Cn1cc(-c2nc(C3(c4ccc(-c5cnc(N)nc5)cc4)CC3)no2)cn1", "assay": "cell-free assay", "setting": "1 µM", "remaining binding [%]": 81}
{"Structure (SMILES)": "C[C@@H](c1ccc(-n2cnc3c(N)ncnc32)cc1)N1CCc2nn(C)c(Cc3ccccc3)c2C1=O", "assay": "binding", "setting": "0.1 µM", "remaining binding [%]": 58}
{"Structure (SMILES)": "CN(C)CC#Cc1ccc(OCCCc2sc(N3CCc4cccc(C(=O)Nc5nc6ccccc6s5)c4C3)nc2C(=O)O)c(F)c1", "assay": "cell-free assay", "setting": "1 µM", "remaining binding [%]": 93}
{"Structure (SMILES)": "O=C(NCCCN1CCOCC1)c1ccc(Nc2ncc(Cl)c(-c3ccc(Cl)s3)n2)cc1", "assay": "binding", "setting": "1 µM", "remaining binding [%]": 95}
